Here are results for ten compounds from ChEMBL document CHEMBL3872263, “Synthesis and biological evaluation of phosphate isosters of fosmidomycin and analogs as inhibitors of Escherichia coli and Mycobacterium smegmatis 1-deoxyxylulose 5-phosphate reductoisomerases” (Bioorg Med Chem, 2017).

A short description of assay [1]: Inhibition of Mycobacterium smegmatis His6-tagged DXR preincubated for 2 mins in presence of NADPH followed by DXP substrate addition. On the set-up: species or system Mycolicibacterium smegmatis. In short, it runs like this: (§1)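 Recombinant His-tagged DXR was assayed at 37°C in 50 mM Tris/HCl pH 7.5 with 3 mM MgCl2 and 2 mM DTT. The enzyme was pre-incubated for 2 min with NADPH and the inhibitor at a range of concentrations, then DXP was added to start the reaction and residual activity was measured. IC50 was read from a plot of percent residual activity versus log inhibitor concentration.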

The test system of assay [2] is Escherichia coli. In words: Growth inhibition of Escherichia coli XL1 blue at 100 nmol/disc incubated overnight by paper disc diffusion method. The assay is classed as functional. In short, it runs like this:
(§2)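 Paper disc diffusion assay on E. coli XL1 Blue grown in LB agar. 6 mm paper discs were impregnated with the stated amount of compound, and plates were incubated overnight at 37°C.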
(In general: Agar diffusion results depend on both activity and mobility in agar.)

Assay [3] is described as follows: Inhibition of Escherichia coli His6-tagged DXR preincubated for 2 mins in presence of NADPH followed by DXP substrate addition. In short, it runs like this:
as §1

Assay [4] has as its system Escherichia coli. The assay is described as follows: Activity at Escherichia coli DXR assessed as ratio of Kcat to Km […] in presence of NADPH by Lineweaver-burk plot method.
The test system of assay [5] is Escherichia coli. The assay is described as follows: Growth inhibition of Escherichia coli XL1 blue at 160 nmol/disc incubated overnight by paper disc diffusion method. It counts as functional. The essentials: as §2
The subject of assay [6] is Escherichia coli. In words: Growth inhibition of Escherichia coli XL1 blue at 2 nmol/disc incubated overnight by paper disc diffusion method. The assay is classed as functional. The essentials:
(§3)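 Paper disc diffusion on E. coli XL1 Blue growing on LB-agar; 6 mm paper discs impregnated with test compound at the stated amount per disc; plates incubated overnight at 37°C, then growth inhibition read.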

Assay [7] concerns Escherichia coli. In words: Growth inhibition of Escherichia coli XL1 blue at 400 nmol/disc incubated overnight by paper disc diffusion method. It counts as functional. In short, it runs like this: as §3
Assay [8] deals with Escherichia coli. In words: Growth inhibition of fosmidomycin resistant Escherichia coli incubated overnight by paper disc diffusion method. It counts as functional.
In assay [9] the test system is Escherichia coli. The assay is described as follows: Growth inhibition of Escherichia coli XL1 blue at 80 nmol/disc incubated overnight by paper disc diffusion method. The assay is classed as functional. The essentials:
as §3

Consider `CC(=O)N(O)CCOP(=O)(O)O`, for which the IC50 (as a rule, the concentration that inhibits the measured activity by half) in assay [1] was found to be 0.279 µM; in assay [3] it was 0.077 µM. Moreover, in the assay on Escherichia coli [2], the “diameter of the inhibition zone (DIZ)” value was 27 mm.

Turning to `CC(=O)[C@@H](O)[C@H](O)COP(=O)(O)O`, the kcat/Km (usually the turnover number divided by the Michaelis constant) with Escherichia coli [4] stood at 412000 M⁻¹ s⁻¹.

Regarding `CN(O)C(=O)CCOP(=O)(O)O`, in the assay with Escherichia coli [5], the “diameter of the inhibition zone (DIZ)” value is 20 mm. Further, the IC50 turned out to be 0.233 µM in assay [1] and 0.046 µM in assay [3].

In the case of `CC(=O)N(O)CCCP(=O)(O)O` [FR-900098], in the assay on Escherichia coli [6], the “diameter of the inhibition zone (DIZ)” value came to 32 mm. Also, in assay [3], the IC50 amounted to 0.004 µM.

For the compound `O=C(CCCP(=O)(O)O)NO`, the IC50 in [3] was determined as 0.17 µM. In addition, the “diameter of the inhibition zone (DIZ)” value in the assay with Escherichia coli [7] is 12 mm.

For the compound `CC(=O)[C@@H](O)[C@H](O)CCP(=O)(O)O`, the kcat/Km with Escherichia coli [4] was found to be 11700 M⁻¹ s⁻¹.

Consider `O=C(CCOP(=O)(O)O)NO`, for which the IC50 in assay [1] turned out to be 9.2 µM; in assay [3], 2.6 µM. The “diameter of the inhibition zone (DIZ)” value with Escherichia coli [7] is on record as <10 mm.

As for `CN(O)C(=O)CCCP(=O)(O)O`, the figures for the “diameter of the inhibition zone (DIZ)” value in the assay with Escherichia coli [8] and with Escherichia coli [9] were 18 mm and 30 mm, respectively. Besides, the IC50 in [3] came to 0.048 µM.

Take `O=CN(O)CCCP(=O)(O)O` [FOSMIDOMYCIN]: the “diameter of the inhibition zone (DIZ)” value with Escherichia coli [6] was 34 mm. In addition, in assay [3], the IC50 was 0.042 µM.

For `O=CN(O)CCOP(=O)(O)O`, in the assay with Escherichia coli [5], the “diameter of the inhibition zone (DIZ)” value came out at 24 mm. The IC50 was found to be 2.1 µM in assay [1] and 0.342 µM in assay [3].
